Results: ChEMBL document CHEMBL5724801, “EUbOPEN Chemogenomics Library - Multiplex” (2024)
Several values for one entry are separate records, joined by “and”; a condition that tells them apart may be missing. Equal entries are not always repeated.

Tested on: HEK-293T
Test: Multiplex assay against HEK293T
Format: toxicity, cell-based
Conditions: human
Summary of the method: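 Cells were classed with CellPathfinder machine-learning gating, first as Hoechst high-intensity objects or normal cells, then (normal cells) as healthy, pyknosed or fragmented nuclei, and finally (pyknosed cells) as mitotic or apoptotic. Staining of live cells at seeding used Hoechst33342, BioTracker Green Microtubule Cytoskeleton Dye, MitoTracker Red and Annexin V Alexa Fluor 680, with imaging on a CQ1 microscope at 37°C and 5% CO2 after compound addition. Tubulin, mitochondrial-mass and membrane-permeability phenotypes are per cents of healthy-nucleus cells.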

[1] = 12 h, 1 µM, compound concentration 1 uM
[2] = 12 h, 10 µM, compound concentration 10 uM
[3] = 24 h, 1 µM, compound concentration 1 uM
[4] = 24 h, 10 µM, compound concentration 10 uM
[5] = 48 h, 1 µM, compound concentration 1 uM
[6] = 48 h, 10 µM, compound concentration 10 uM

In the case of `Cc1cc(-c2ccc3c(c2)CC[C@H]3N2CC3(CCN(C(=O)Cc4cn5cc(C)sc5n4)CC3)C2)ncn1` [PF-5190457], the “Population Apoptotic (%)” value [1] is reported as 36% and 47%, the “Population Fragmented Nuclei (%)” value [1] is reported as 5% and 8% and the “Population Healthy Nuclei (%)” value [1] is reported as 83% and 72%. For the same molecule, the “Population Hoechst High Intensity Objects (%)” value [1] was 5% and 10%, the “Population Membrane Permeable-Phenotype (%)” value [1] was 0% and the “Population Mitochondria Different-Phenotype (%)” value [1] was 40% and 53%. For the same molecule, the “Population Mitotic Cells (%)” value [1] was 63% and 52%, the “Population Normal (%)” value [1] was 94% and 89% and the “Population Pyknosed Nuclei (%)” value [1] was 11% and 19%. For the same molecule, the “Population Tubulin-Different-Phenotype (%)” value [1] was 25% and 22%, the “Total Cell Count” value [1] was 418 and 258 and the “Population Apoptotic (%)” value [2] was 40% and 54%. The “Population Fragmented Nuclei (%)” value [2] was 9% and 3%, the “Population Healthy Nuclei (%)” value [2] was 75% and 80% and the “Population Hoechst High Intensity Objects (%)” value [2] was 11% and 8%. For the same molecule, the “Population Membrane Permeable-Phenotype (%)” value [2] was 0%, the “Population Mitochondria Different-Phenotype (%)” value [2] was 53% and 70% and the “Population Mitotic Cells (%)” value [2] was 60% and 45%. The “Population Normal (%)” value [2] was 88% and 91%, the “Population Pyknosed Nuclei (%)” value [2] was 14% and 16% and the “Population Tubulin-Different-Phenotype (%)” value [2] was 37% and 40%. For the same molecule, the “Total Cell Count” value [2] was 455 and 322, the “Population Apoptotic (%)” value [3] was 21% and 45% and the “Population Fragmented Nuclei (%)” value [3] was 8% and 11%. The “Population Healthy Nuclei (%)” value [3] was 77% and 78%, the “Population Hoechst High Intensity Objects (%)” value [3] was 2% and 7% and the “Population Membrane Permeable-Phenotype (%)” value [3] was 0% and 1%. The “Population Mitochondria Different-Phenotype (%)” value [3] was 24% and 35%, the “Population Mitotic Cells (%)” value [3] was 78% and 54% and the “Population Normal (%)” value [3] was 97% and 92%. For the same molecule, the “Population Pyknosed Nuclei (%)” value [3] was 13% and 9%, the “Population Tubulin-Different-Phenotype (%)” value [3] was 16% and 11% and the “Total Cell Count” value [3] was 549 and 352. The “Population Apoptotic (%)” value [4] was 25% and 36%, the “Population Fragmented Nuclei (%)” value [4] was 10% and 5% and the “Population Healthy Nuclei (%)” value [4] was 75% and 81%. The “Population Hoechst High Intensity Objects (%)” value [4] was 5% and 6%, the “Population Membrane Permeable-Phenotype (%)” value [4] was 1% and 0% and the “Population Mitochondria Different-Phenotype (%)” value [4] was 28% and 51%. For the same molecule, the “Population Mitotic Cells (%)” value [4] was 74% and 63%, the “Population Normal (%)” value [4] was 94% and 93% and the “Population Pyknosed Nuclei (%)” value [4] was 14% and 13%. For the same molecule, the “Population Tubulin-Different-Phenotype (%)” value [4] was 30% and 23%, the “Total Cell Count” value [4] was 638 and 425 and the “Population Apoptotic (%)” value [5] was 25% and 39%. For the same molecule, the “Population Fragmented Nuclei (%)” value [5] was 14% and 12%, the “Population Healthy Nuclei (%)” value [5] was 79% and 80% and the “Population Hoechst High Intensity Objects (%)” value [5] was 1% and 3%. The “Population Membrane Permeable-Phenotype (%)” value [5] was 1%, the “Population Mitochondria Different-Phenotype (%)” value [5] was 18% and 21% and the “Population Mitotic Cells (%)” value [5] was 74% and 60%. The “Population Normal (%)” value [5] was 98% and 96%, the “Population Pyknosed Nuclei (%)” value [5] was 5% and 6% and the “Population Tubulin-Different-Phenotype (%)” value [5] was 9% and 10%. The “Total Cell Count” value [5] was 873 and 531, the “Population Apoptotic (%)” value [6] was 24% and 46% and the “Population Fragmented Nuclei (%)” value [6] was 14% and 13%. For the same molecule, the “Population Healthy Nuclei (%)” value [6] was 77% and 78%, the “Population Hoechst High Intensity Objects (%)” value [6] was 2% and 4% and the “Population Membrane Permeable-Phenotype (%)” value [6] was 0%. The “Population Mitochondria Different-Phenotype (%)” value [6] was 27% and 32%, the “Population Mitotic Cells (%)” value [6] was 76% and 53% and the “Population Normal (%)” value [6] was 97% and 95%. For the same molecule, the “Population Pyknosed Nuclei (%)” value [6] was 8%, the “Population Tubulin-Different-Phenotype (%)” value [6] was 20% and the “Total Cell Count” value [6] was 927 and 520.

`O=C(Nc1ccccc1Br)N[C@@H]1CCN(c2ccc(C(F)(F)F)cn2)C1` [SB-705498] was tested, and the “Population Apoptotic (%)” value [1] was 7.52% and 7.03%, the “Population Fragmented Nuclei (%)” value [1] was 0.88% and 1.23% and the “Population Hoechst High Intensity Objects (%)” value [1] was 0.29% and 0%. For the same molecule, the “Population Membrane Permeable-Phenotype (%)” value [1] was 0.99% and 0%, the “Population Mitochondria Different-Phenotype (%)” value [1] was 31.53% and 18.75% and the “Population Mitotic Cells (%)” value [1] was 92.48% and 92.97%. The “Population Normal (%)” value [1] was 99.71% and 100%, the “Population Pyknosed Nuclei (%)” value [1] was 39.23% and 79.01% and the “Total Cell Count” value [1] was 340 and 162. The “Population Apoptotic (%)” value [2] was 12.68% and 20.16%, the “Population Fragmented Nuclei (%)” value [2] was 2.69% and 4.05% and the “Population Hoechst High Intensity Objects (%)” value [2] was 1.52% and 0%. The “Population Membrane Permeable-Phenotype (%)” value [2] was 0.9% and 7.69%, the “Population Mitochondria Different-Phenotype (%)” value [2] was 31.53% and 23.08% and the “Population Mitotic Cells (%)” value [2] was 87.32% and 79.84%. For the same molecule, the “Population Normal (%)” value [2] was 98.48% and 100%, the “Population Pyknosed Nuclei (%)” value [2] was 54.62% and 87.16% and the “Population Tubulin-Different-Phenotype (%)” value [2] was 17.12% and 46.15%. The “Total Cell Count” value [2] was 264 and 148, the “Population Apoptotic (%)” value [3] was 16.92% and 17.07% and the “Population Fragmented Nuclei (%)” value [3] was 1.6% and 1.17%. The “Population Healthy Nuclei (%)” value [3] was 75.22% and 26.9%, the “Population Hoechst High Intensity Objects (%)” value [3] was 0.18% and 0% and the “Population Membrane Permeable-Phenotype (%)” value [3] was 2.37% and 2.17%. For the same molecule, the “Population Mitochondria Different-Phenotype (%)” value [3] was 11.37% and 2.17%, the “Population Mitotic Cells (%)” value [3] was 83.08% and 82.93% and the “Population Normal (%)” value [3] was 99.82% and 100%. For the same molecule, the “Population Tubulin-Different-Phenotype (%)” value [3] was 10.9% and 6.52%, the “Population Apoptotic (%)” value [4] was 24.63% and 21.09% and the “Population Fragmented Nuclei (%)” value [4] was 1.27% and 4.24%. For the same molecule, the “Population Hoechst High Intensity Objects (%)” value [4] was 0%, the “Population Membrane Permeable-Phenotype (%)” value [4] was 0% and the “Population Mitochondria Different-Phenotype (%)” value [4] was 24.71% and 20%. The “Population Mitotic Cells (%)” value [4] was 75.37% and 78.91%, the “Population Normal (%)” value [4] was 100% and the “Population Pyknosed Nuclei (%)” value [4] was 34.01% and 77.58%. For the same molecule, the “Population Tubulin-Different-Phenotype (%)” value [4] was 37.65% and 16.67%, the “Total Cell Count” value [4] was 394 and 165 and the “Population Apoptotic (%)” value [5] was 9.6% and 17.81%. For the same molecule, the “Population Fragmented Nuclei (%)” value [5] was 2.88% and 0.56%, the “Population Healthy Nuclei (%)” value [5] was 86.22% and 58.66% and the “Population Hoechst High Intensity Objects (%)” value [5] was 0%. For the same molecule, the “Population Membrane Permeable-Phenotype (%)” value [5] was 6.98% and 0.95%, the “Population Mitochondria Different-Phenotype (%)” value [5] was 12.34% and 27.62% and the “Population Mitotic Cells (%)” value [5] was 90.4% and 82.19%. The “Population Normal (%)” value [5] was 100%, the “Population Fragmented Nuclei (%)” value [6] was 1.84% and 0.57% and the “Population Healthy Nuclei (%)” value [6] was 83.54% and 53.41%. The “Population Hoechst High Intensity Objects (%)” value [6] was 0%, the “Population Membrane Permeable-Phenotype (%)” value [6] was 4.13% and 5.32% and the “Population Mitochondria Different-Phenotype (%)” value [6] was 29.2% and 45.74%. The “Population Mitotic Cells (%)” value [6] was 95.28% and 80.25% and the “Population Normal (%)” value [6] was 100%.
